According to ChEMBL document CHEMBL1136530, “Synthesis, stereochemical assignment and biological activity of a novel series of C-4" modified aza-macrolides” (2003):
Values after ≈ are worked out from the molar mass of the structure shown.

What was measured:
Assay type in all cases: functional
Escherichia coli = test: Minimum inhibitory concentration against Escherichia coli
Mus musculus = test: In vivo effective dose against Pasteurella multocida infection in mouse
Method in brief: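 Mice infected with P. multocida serotype 5A. Subcutaneous dosing 0.5 h post-infection at 5 to 80 mg/kg. ED50 calculated from the number of mice surviving four days after infection.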

Pasteurella multocida = test: Minimum inhibitory concentration against Pasteurella multocida
Method in brief: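 P. multocida strain 59A0067 (turkey origin), grown overnight on BHI plates; colonies in saline at OD625 0.09 (0.5 McFarland), diluted 1:100 in BHI broth. Two-fold serial dilutions in BHI microdilution, about 5×10⁵ cfu/mL final, 37 °C for 18 h. MIC is the lowest concentration with A600 ≤ 0.025.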

MIC (Escherichia coli): 3.13 µg/mL (≈ 3.9 µM)
MIC (Pasteurella multocida): 0.2 µg/mL (≈ 0.249 µM)
SMILES: CC[C@H]1OC(=O)[C@H](C)[C@@H](O[C@H]2C[C@@](C)(OC)[C@@](O)(C#CCOC)[C@H](C)O2)[C@H](C)[C@@H](O[C@@H]2O[C@H](C)C[C@H](N(C)C)[C@H]2O)[C@](C)(O)C[C@@H](C)CN[C@H](C)[C@@H](O)[C@]1(C)O
ED50 (Mus musculus): 20 mg/kg
